According to ChEMBL document CHEMBL1759861, “Synthesis of 9-substituted derivatives of berberine as anti-HIV agents” (Eur J Med Chem, 2011):

Key:
[1] = test system: Human immunodeficiency virus 1; assay: Antiviral activity against 0.05 MOI Human immunodeficiency virus 1 NL4.3 infected in human CEM cells expressing green fluorescent protein assessed as p24 antigen production at 2.24 uM measured 7 days post infection by ELISA; format: functional; details: Human immunodeficiency virus 1, NL4.3, CCRF-CEM, 168 h
Method in brief: (§1)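 CD4+ T-cell line CEM-GFP infected with HIV-1 NL4.3 at MOI 0.05, monitored by GFP under the microscope. Each sample tested at a single concentration, its highest noncytotoxic concentration, for up to 7 days post infection. Day-7 culture supernatant assayed for virus by p24 antigen capture ELISA; % inhibition of replication reported. AZT positive control.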

[2] = test system: Human immunodeficiency virus 1; assay: Antiviral activity against 0.05 MOI Human immunodeficiency virus 1 NL4.3 infected in human CEM cells expressing green fluorescent protein assessed as p24 antigen production at 5.30 uM measured 7 days post infection by ELISA; format: functional; details: Human immunodeficiency virus 1, NL4.3, CCRF-CEM, 168 h; method in brief: as §1
[3] = test system: Human immunodeficiency virus 1; assay: Antiviral activity against 0.05 MOI Human immunodeficiency virus 1 NL4.3 infected in human CEM cells expressing green fluorescent protein assessed as p24 antigen production at 21.65 uM measured 7 days post infection by ELISA; format: functional; details: Human immunodeficiency virus 1, NL4.3, CCRF-CEM, 168 h; method in brief: as §1
[4] = test system: Human immunodeficiency virus 1; assay: Antiviral activity against 0.05 MOI Human immunodeficiency virus 1 NL4.3 infected in human CEM cells expressing green fluorescent protein assessed as p24 antigen production at 4.69 uM measured 7 days post infection by ELISA; format: functional; details: Human immunodeficiency virus 1, NL4.3, CCRF-CEM, 168 h; method in brief: as §1
[5] = test system: Human immunodeficiency virus 1; assay: Antiviral activity against 0.05 MOI Human immunodeficiency virus 1 NL4.3 infected in human CEM cells expressing green fluorescent protein assessed as p24 antigen production at 1.95 uM measured 7 days post infection by ELISA; format: functional; details: Human immunodeficiency virus 1, NL4.3, CCRF-CEM, 168 h; method in brief: as §1
[6] = test system: Human immunodeficiency virus 1; assay: Antiviral activity against 0.05 MOI Human immunodeficiency virus 1 NL4.3 infected in human CEM cells expressing green fluorescent protein assessed as p24 antigen production measured 7 days post infection by ELISA; format: functional, organism-based; details: Human immunodeficiency virus 1, NL4.3, CCRF-CEM, 168 h
Method in brief: (§2)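 CEM-GFP cells infected with HIV-1 NL4.3 (MOI 0.05) and cultured with samples over a concentration range up to 7 days post infection. p24 antigen capture ELISA on day-7 supernatant. EC50 is the concentration giving 50% inhibition of infected cells. Therapeutic index is CC50 in uninfected cells (MTT, 48 h) divided by EC50.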

[7] = test system: Human immunodeficiency virus 1; assay: Antiviral activity against 0.05 MOI Human immunodeficiency virus 1 NL4.3 infected in human CEM cells expressing green fluorescent protein assessed as p24 antigen production at 5 uM measured 7 days post infection by ELISA; format: functional; details: Human immunodeficiency virus 1, NL4.3, CCRF-CEM, 168 h; method in brief: as §1
[8] = Cytotoxicity against human CEM cells expressing green fluorescent protein after 48 hrs by MTT assay; format: cell-based, CCRF-CEM
Method in brief: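 Uninfected CEM-GFP cells seeded at 2×10^4 cells/well with samples at several concentrations, untreated and vehicle-treated controls, 48 h. MTT reagent (5 mg/ml stock) added, formazan solubilised, absorbance read at 540 nm. CC50 is the concentration giving 50% cytotoxicity.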

[9] = target: Human immunodeficiency virus type 1 reverse transcriptase (Human immunodeficiency virus 1) (UniProt Q72547); assay: Inhibition of Human immunodeficiency virus 1 NL4.3 reverse transcriptase activity at 20 ug/ml
[10] = test system: Human immunodeficiency virus 1; assay: Antiviral activity against 0.05 MOI Human immunodeficiency virus 1 NL4.3 infected in human CEM cells expressing green fluorescent protein assessed as p24 antigen production at 15.52 uM measured 7 days post infection by ELISA; format: functional; details: Human immunodeficiency virus 1, NL4.3, CCRF-CEM, 168 h; method in brief: as §1
[11] = Therapeutic index, ratio of CC50 for human CEM cells expressing green fluorescent protein to EC50 for Human immunodeficiency virus 1 NL4.3; format: cell-based, CCRF-CEM; details: read-out: TI; method in brief: as §2
[12] = test system: Human immunodeficiency virus 1; assay: Antiviral activity against 0.05 MOI Human immunodeficiency virus 1 NL4.3 infected in human CEM cells expressing green fluorescent protein assessed as p24 antigen production at 1.05 uM measured 7 days post infection by ELISA; format: functional; details: Human immunodeficiency virus 1, NL4.3, CCRF-CEM, 168 h; method in brief: as §1
[13] = test system: Human immunodeficiency virus 1; assay: Antiviral activity against 0.05 MOI Human immunodeficiency virus 1 NL4.3 infected in human CEM cells expressing green fluorescent protein assessed as p24 antigen production at 2.10 uM measured 7 days post infection by ELISA; format: functional; details: Human immunodeficiency virus 1, NL4.3, CCRF-CEM, 168 h; method in brief: as §1
[14] = test system: Human immunodeficiency virus 1; assay: Antiviral activity against 0.05 MOI Human immunodeficiency virus 1 NL4.3 infected in human CEM cells expressing green fluorescent protein assessed as p24 antigen production at 18.03 uM measured 7 days post infection by ELISA; format: functional; details: Human immunodeficiency virus 1, NL4.3, CCRF-CEM, 168 h; method in brief: as §1
[15] = test system: Human immunodeficiency virus 1; assay: Antiviral activity against 0.05 MOI Human immunodeficiency virus 1 NL4.3 infected in human CEM cells expressing green fluorescent protein assessed as p24 antigen production at 4.62 uM measured 7 days post infection by ELISA; format: functional; details: Human immunodeficiency virus 1, NL4.3, CCRF-CEM, 168 h; method in brief: as §1
[16] = test system: Human immunodeficiency virus 1; assay: Antiviral activity against 0.05 MOI Human immunodeficiency virus 1 NL4.3 infected in human CEM cells expressing green fluorescent protein assessed as p24 antigen production at 4.88 uM measured 7 days post infection by ELISA; format: functional; details: Human immunodeficiency virus 1, NL4.3, CCRF-CEM, 168 h; method in brief: as §1
[17] = test system: Human immunodeficiency virus 1; assay: Antiviral activity against 0.05 MOI Human immunodeficiency virus 1 NL4.3 infected in human CEM cells expressing green fluorescent protein assessed as p24 antigen production at 1.03 uM measured 7 days post infection by ELISA; format: functional; details: Human immunodeficiency virus 1, NL4.3, CCRF-CEM, 168 h; method in brief: as §1
[18] = test system: Human immunodeficiency virus 1; assay: Antiviral activity against 0.05 MOI Human immunodeficiency virus 1 NL4.3 infected in human CEM cells expressing green fluorescent protein assessed as p24 antigen production at 0.29 uM measured 7 days post infection by ELISA; format: functional; details: Human immunodeficiency virus 1, NL4.3, CCRF-CEM, 168 h; method in brief: as §1
[19] = test system: Human immunodeficiency virus 1; assay: Antiviral activity against 0.05 MOI Human immunodeficiency virus 1 NL4.3 infected in human CEM cells expressing green fluorescent protein assessed as p24 antigen production at 0.02 uM measured 7 days post infection by ELISA; format: functional; details: Human immunodeficiency virus 1, NL4.3, CCRF-CEM, 168 h; method in brief: as §1
[20] = test system: Human immunodeficiency virus 1; assay: Antiviral activity against 0.05 MOI Human immunodeficiency virus 1 NL4.3 infected in human CEM cells expressing green fluorescent protein assessed as p24 antigen production at 9.77 uM measured 7 days post infection by ELISA; format: functional; details: Human immunodeficiency virus 1, NL4.3, CCRF-CEM, 168 h; method in brief: as §1
[21] = target: Human immunodeficiency virus type 1 reverse transcriptase (Human immunodeficiency virus 1) (UniProt Q72547); assay: Inhibition of Human immunodeficiency virus 1 NL4.3 reverse transcriptase activity at 200 ug/ml
Method in brief: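 HIV-1 RT inhibition measured with a colorimetric reverse transcriptase assay kit, following the manufacturer's protocol; nevirapine served as the positive control.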

[22] = test system: Human immunodeficiency virus 1; assay: Antiviral activity against 0.05 MOI Human immunodeficiency virus 1 NL4.3 infected in human CEM cells expressing green fluorescent protein assessed as p24 antigen production at 4.32 uM measured 7 days post infection by ELISA; format: functional; details: Human immunodeficiency virus 1, NL4.3, CCRF-CEM, 168 h; method in brief: as §1
[23] = test system: Human immunodeficiency virus 1; assay: Antiviral activity against 0.05 MOI Human immunodeficiency virus 1 NL4.3 infected in human CEM cells expressing green fluorescent protein assessed as p24 antigen production at 5.31 uM measured 7 days post infection by ELISA; format: functional; details: Human immunodeficiency virus 1, NL4.3, CCRF-CEM, 168 h; method in brief: as §1

Molecule `COc1ccc2cc3[n+](cc2c1OC(=O)Cc1cccs1)CCc1cc2c(cc1-3)OCO2` has an inhibition at 2.24 µM [1] of 0%.

In the case of `COc1ccc2cc3[n+](cc2c1OC(=O)c1ccc(SC)cc1)CCc1cc2c(cc1-3)OCO2`, the inhibition at 5.3 µM [2] is reported as 0%.

Molecule `COc1ccc2cc3[n+](cc2c1OC(=O)c1ccc(F)c(F)c1)CCc1cc2c(cc1-3)OCO2` has an inhibition at 21.65 µM [3] of 0%.

`COc1ccc2cc3[n+](cc2c1OC(=O)c1ccccc1)CCc1cc2c(cc1-3)OCO2` gave an inhibition at 4.69 µM [4] of 37.2%.

Molecule `COc1ccc2cc3[n+](cc2c1OC(=O)c1c(F)cccc1C(F)(F)F)CCc1cc2c(cc1-3)OCO2` has an inhibition at 1.95 µM [5] of 0%.

`Cc1cn([C@H]2C[C@H](N=[N+]=[N-])[C@@H](CO)O2)c(=O)[nH]c1=O` [ZIDOVUDINE] showed an EC50 [6] of 1050 nM and an inhibition at 5 µM [7] of 89.8%.

With `COc1ccc2cc3[n+](cc2c1O)CCc1cc2c(cc1-3)OCO2` [BERBERRUBINE CHLORIDE] the CC50 at 48 h [8] was 169000 nM, the inhibition [9] was 99% and the EC50 [6] was 2800 nM. It also gave an inhibition at 15.52 µM [10] of 77% and a selectivity ratio [11] of 60.4.

In the case of `COc1ccc2cc3[n+](cc2c1OC(=O)c1cccc2ccccc12)CCc1cc2c(cc1-3)OCO2`, the inhibition at 1.05 µM [12] is reported as 0%.

With `COc1ccc2cc3[n+](cc2c1OC(=O)c1ccc2ccccc2c1)CCc1cc2c(cc1-3)OCO2` the inhibition at 2.1 µM [13] was 58.8%.

`COc1ccc2cc3[n+](cc2c1OC(=O)c1ccco1)CCc1cc2c(cc1-3)OCO2` gave an inhibition at 18.03 µM [14] of 22.6%.

With `COc1ccc2cc3[n+](cc2c1OC(=O)c1cccs1)CCc1cc2c(cc1-3)OCO2` the CC50 at 48 h [8] was 91900 nM, the inhibition [9] was 99% and the EC50 [6] was 1820 nM. For the same molecule, the selectivity ratio [11] was 50.5 and the inhibition at 4.62 µM [15] was 73.1%.

For `COc1ccc2cc3[n+](cc2c1OC(=O)c1ccc(F)c(C(F)(F)F)c1)CCc1cc2c(cc1-3)OCO2`, the inhibition at 4.88 µM [16] was 0%.

`COc1ccc2cc3[n+](cc2c1OC(=O)C12CC4CC(CC(C4)C1)C2)CCc1cc2c(cc1-3)OCO2` showed an inhibition at 1.03 µM [17] of 64.2%.

With `COc1ccc2cc3[n+](cc2c1OC)CCc1cc2c(cc1-3)OCO2` [BERBERINE CHLORIDE] the inhibition at 0.29 µM [18] was 66%, the CC50 at 48 h [8] was 2090 nM and the inhibition [9] was 94%. The EC50 [6] was 130 nM and the selectivity ratio [11] was 16.1.

In the case of `COc1ccc(C(=O)Oc2c(OC)ccc3cc4[n+](cc23)CCc2cc3c(cc2-4)OCO3)cc1`, the inhibition at 0.02 µM [19] is reported as 44.3%.

`COc1ccc2cc3[n+](cc2c1OC(=O)c1ccc(C(F)(F)F)cc1F)CCc1cc2c(cc1-3)OCO2` gave an inhibition at 9.77 µM [20] of 23.4%.

Work on `COc1cc2c(cc1OC)[C@@H]1Cc3ccc(OC)c(OC)c3CN1CC2` yielded an inhibition [21] of 25%.

Work on `COc1ccc2cc3[n+](cc2c1OC(=O)c1ccc(F)cc1C(F)(F)F)CCc1cc2c(cc1-3)OCO2` yielded an inhibition at 4.88 µM [16] of 0%.

For `COc1ccc2cc3[n+](cc2c1OC(=O)c1ccc(F)cc1F)CCc1cc2c(cc1-3)OCO2`, the inhibition at 4.32 µM [22] was 71.7%, the CC50 at 48 h [8] was 57100 nM and the inhibition [9] was 99%. It also gave an EC50 [6] of 950 nM and a selectivity ratio [11] of 60.1.

With `COc1ccc2cc3[n+](cc2c1OC(=O)c1ccc2c(c1)OCO2)CCc1cc2c(cc1-3)OCO2` the inhibition at 5.31 µM [23] was 45.6%.
